Legend:
Homo sapiens [1] = species on record: Homo sapiens; assay: Selectivity for human recombinant adenosine A2B receptor over human recombinant adenosine A1 receptor
Adenosine receptor A2b = molecular target: T1, Adenosine receptor A2b (Homo sapiens, UniProt P29275); assay: Displacement of [3H]ZM-241385 from human recombinant adenosine A2B receptor expressed in HEK293 cells; type: cell-based
T1 sequence (P29275 whole entry): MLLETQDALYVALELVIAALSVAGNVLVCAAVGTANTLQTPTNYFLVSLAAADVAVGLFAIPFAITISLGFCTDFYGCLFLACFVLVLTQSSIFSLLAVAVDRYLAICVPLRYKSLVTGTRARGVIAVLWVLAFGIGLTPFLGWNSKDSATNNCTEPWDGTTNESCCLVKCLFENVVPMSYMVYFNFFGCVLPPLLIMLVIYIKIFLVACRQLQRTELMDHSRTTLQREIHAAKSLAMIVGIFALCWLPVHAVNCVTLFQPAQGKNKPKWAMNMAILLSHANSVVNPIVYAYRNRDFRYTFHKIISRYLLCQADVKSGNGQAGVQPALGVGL
Outline: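 Membranes from HEK293 cells stably expressing human A2B receptor; competition with 10 nM radioligand, 50 µg membrane protein, in 50 mM Tris/1 mM EDTA with 1 U/mL adenosine deaminase, 25 °C for 90 min with gentle agitation; filtration, four ice-cold Tris/MgCl2 washes. Nonspecific binding defined with 10 µM unlabelled ligand; Ki calculated.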

Adenosine receptor A1 = molecular target: T2, Adenosine receptor A1 (Homo sapiens, UniProt P30542); assay: Displacement of [3H]CPX from human recombinant adenosine A1 receptor expressed in CHO cells; type: cell-based
T2 sequence (P30542 whole entry): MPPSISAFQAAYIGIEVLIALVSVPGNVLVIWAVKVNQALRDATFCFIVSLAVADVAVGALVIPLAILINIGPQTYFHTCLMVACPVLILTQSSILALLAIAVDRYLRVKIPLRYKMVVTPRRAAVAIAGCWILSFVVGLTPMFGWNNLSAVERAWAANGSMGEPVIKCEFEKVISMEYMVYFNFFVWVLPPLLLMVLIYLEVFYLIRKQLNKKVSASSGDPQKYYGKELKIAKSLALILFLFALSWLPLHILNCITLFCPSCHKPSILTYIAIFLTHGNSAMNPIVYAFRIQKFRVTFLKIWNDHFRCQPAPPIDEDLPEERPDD
Outline: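 CHO cell membranes stably expressing human A1 receptor; 0.5 nM [3H]CPX competed with test compound in 50 mM Tris/1 mM EDTA plus 1 U/mL adenosine deaminase, 25 °C, 90 min, gentle agitation; filtration and four ice-cold Tris/MgCl2 washes. Nonspecific binding defined with 1 µM CPX; Ki values derived.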

Adenosine receptor A2a = Adenosine receptor A2a (Homo sapiens, UniProt P29274); assay: Displacement of [3H]ZM-241385 from human recombinant adenosine A2A receptor expressed in HEK293 cells; type: cell-based
Adenosine receptor A2a, sequence (P29274 whole entry): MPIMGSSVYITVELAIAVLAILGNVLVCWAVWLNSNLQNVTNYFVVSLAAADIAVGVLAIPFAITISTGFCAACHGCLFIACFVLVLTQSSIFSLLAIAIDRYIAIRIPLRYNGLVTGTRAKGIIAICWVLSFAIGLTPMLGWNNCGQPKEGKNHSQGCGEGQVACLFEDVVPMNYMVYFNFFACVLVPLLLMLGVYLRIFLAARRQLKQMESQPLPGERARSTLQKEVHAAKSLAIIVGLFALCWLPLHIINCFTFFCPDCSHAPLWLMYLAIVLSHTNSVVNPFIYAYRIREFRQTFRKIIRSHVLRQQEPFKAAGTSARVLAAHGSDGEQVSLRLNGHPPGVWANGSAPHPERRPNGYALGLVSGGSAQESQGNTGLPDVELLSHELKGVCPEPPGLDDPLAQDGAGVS
Outline: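 Membranes from HEK293 cells stably expressing human A2A receptor; 2 nM radioligand competed in 50 mM Tris/1 mM EDTA with 1 U/mL adenosine deaminase for 90 min at 25 °C with agitation; filtration, four ice-cold Tris/MgCl2 washes. Nonspecific binding defined with 1 µM unlabelled ligand; Ki computed.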

Adenosine receptor A3 = molecular target: T3, Adenosine receptor A3 (Homo sapiens, UniProt P0DMS8); assay: Displacement of [125I]ABMECA from human recombinant adenosine A3 receptor expressed in CHO cells; type: cell-based
T3 sequence (P0DMS8 whole entry): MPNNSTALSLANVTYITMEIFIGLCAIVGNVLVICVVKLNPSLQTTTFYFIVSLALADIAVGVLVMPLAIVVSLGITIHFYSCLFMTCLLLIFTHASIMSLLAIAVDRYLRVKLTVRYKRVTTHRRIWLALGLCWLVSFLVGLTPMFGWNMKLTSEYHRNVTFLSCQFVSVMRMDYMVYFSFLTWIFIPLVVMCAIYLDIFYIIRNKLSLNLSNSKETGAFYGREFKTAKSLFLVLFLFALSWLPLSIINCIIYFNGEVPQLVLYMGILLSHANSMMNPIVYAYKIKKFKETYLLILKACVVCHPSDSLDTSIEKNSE
Outline: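 Human A3 receptor stably expressed in CHO cells; membranes incubated with 0.1 nM 125I-AB-MECA and test compound in 50 mM Tris, 1 mM EDTA, 10 mM MgCl2 plus 1 U/mL adenosine deaminase, 25 °C, 90 min; filtration, four ice-cold washes. Nonspecific binding defined with 1 µM IB-MECA; Ki determined.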

Homo sapiens [2] = species on record: Homo sapiens; assay: Selectivity for human recombinant adenosine A2B receptor over human recombinant adenosine A2A receptor
Homo sapiens [3] = species on record: Homo sapiens; assay: Selectivity for human recombinant adenosine A2B receptor over human recombinant adenosine A3 receptor

Structure (SMILES) | Ratio Ki (Homo sapiens [1]) | Ki (Adenosine receptor A2b) [nM] | Ki (Adenosine receptor A1) [nM] | Ki (Adenosine receptor A2a) [nM] | Ki (Adenosine receptor A3) [nM] | Ratio Ki (Homo sapiens [2]) | Ratio Ki (Homo sapiens [3])
CCCn1c(=O)c2[nH]c(-c3cnn(Cc4cccc(F)c4)c3)nc2n(CCC)c1=O | 13 | – | – | – | – | 17 | 4
CCCn1c(=O)c2[nH]c(-c3cn[nH]c3)nc2n(CC)c1=O | 4 | 49 | 178 | 496 | – | 10 | –
CCn1c(=O)c2[nH]c(-c3cn[nH]c3)nc2n(C)c1=O | – | 120 | – | – | – | – | –
CCCn1c(=O)c2[nH]c(-c3cnn(Cc4cccc(C(F)(F)F)c4)c3)nc2n(CCC)c1=O | 12 | – | – | – | – | 28 | 10
Cn1c(=O)c2nc(-c3cnn(Cc4cccc(C(F)(F)F)c4)c3)[nH]c2n(C)c1=O | 992 | – | – | – | – | 686 | 100
CCCn1c(=O)c2[nH]c(-c3cnn(Cc4ccccn4)c3)nc2n(CC)c1=O | 9 | 46 | 410 | 411 | – | 9 | –
CCn1c(=O)c2nc(-c3cnn(Cc4cccc(C(F)(F)F)c4)c3)[nH]c2n(CC)c1=O | 44 | – | – | – | – | 34 | 34
CCCn1c(=O)c2[nH]c(-c3cnn(Cc4ccc(C)nc4)c3)nc2n(CC)c1=O | 33 | 45 | 1520 | 670 | 290 | 15 | 6
CCn1c(=O)n(CC(C)C)c(=O)c2[nH]c(-c3cn[nH]c3)nc21 | 2 | 141 | 348 | 1220 | – | 9 | –
CCn1c(=O)c2nc(-c3cnn(Cc4cccc(F)c4)c3)[nH]c2n(CC)c1=O | 76 | – | – | – | – | 58 | 91
Cn1c(=O)c2[nH]c(-c3cnn(Cc4cccc(F)c4)c3)nc2n(C)c1=O | 17 | – | – | – | – | 7 | –
CC(C)Cn1c(=O)c2[nH]c(-c3cn[nH]c3)nc2n(C)c1=O | 9 | 42 | 376 | 1390 | – | 33 | –
CCCn1c(=O)c2[nH]c(-c3cnn(Cc4noc(-c5ccc(Cl)cc5)n4)c3)nc2n(CC)c1=O | > 18 | 335 | > 6000 | > 5000 | – | > 15 | –
CCCn1c(=O)c2[nH]c(-c3cnn(Cc4ccc[n+]([O-])c4)c3)nc2n(CC)c1=O | 2 | 506 | 1120 | 1950 | – | 4 | –
CC(C)Cn1c(=O)c2[nH]c(-c3cnn(Cc4cccc(C(F)(F)F)c4)c3)nc2n(C)c1=O | 3 | 199 | 617 | 633 | – | 3 | –

More lines, in order of falling Ki (Adenosine receptor A2b), values ahead:

Ratio Ki (Homo sapiens [1]) | Ki (Adenosine receptor A2b) [nM] | Ki (Adenosine receptor A1) [nM] | Ki (Adenosine receptor A2a) [nM] | Ki (Adenosine receptor A3) [nM] | Ratio Ki (Homo sapiens [2]) | Ratio Ki (Homo sapiens [3]) | Structure (SMILES)
5 | 42 | 200 | 781 | – | 18 | – | CCCn1c(=O)c2[nH]c(-c3cnn(Cc4cc(-c5ccc(Cl)cc5)on4)c3)nc2n(CC)c1=O
2 | 38 | 76 | 234 | – | 6 | – | CCn1c(=O)n(CC2CC2)c(=O)c2[nH]c(-c3cn[nH]c3)nc21
9 | 31 | 275 | 261 | – | 8 | – | CCCn1c(=O)c2[nH]c(-c3cnn(Cc4ccccc4)c3)nc2n(CC)c1=O
13 | 30 | 416 | 247 | – | 8 | – | CCCCn1c(=O)c2[nH]c(-c3cnn(Cc4ccccc4)c3)nc2n(C)c1=O
11 | 27 | 314 | 181 | – | 6 | – | CCn1c(=O)n(CC2CC2)c(=O)c2[nH]c(-c3cnn(Cc4ccccc4)c3)nc21
11 | 26 | 305 | 217 | – | 8 | – | CCCCn1c(=O)c2[nH]c(-c3cnn(Cc4cccc(F)c4)c3)nc2n(C)c1=O
87 | 25 | 2190 | 2370 | 3810 | 94 | 152 | CCCn1c(=O)c2[nH]c(-c3cnn(Cc4cc(-c5ccc(C(F)(F)F)cc5)on4)c3)nc2n(CC)c1=O
10 | 22 | 218 | 272 | 326 | 12 | 15 | CCn1c(=O)n(CC2CC2)c(=O)c2[nH]c(-c3cnn(Cc4cccc(C(F)(F)F)c4)c3)nc21
23 | 22 | 522 | 312 | – | 14 | – | CCCn1c(=O)c2[nH]c(-c3cnn(Cc4cccnc4)c3)nc2n(CC)c1=O
8 | 21 | 167 | 312 | 160 | 15 | 7 | Cn1c(=O)n(CC2CC2)c(=O)c2[nH]c(-c3cnn(Cc4cccc(C(F)(F)F)c4)c3)nc21
16 | 21 | 347 | 408 | 204 | 19 | 9 | CC(C)Cn1c(=O)c2[nH]c(-c3cnn(Cc4ccccc4)c3)nc2n(C)c1=O
180 | 20 | 3590 | 5410 | 350 | 270 | 17 | CCn1c(=O)n(CC(C)C)c(=O)c2[nH]c(-c3cnn(Cc4ccc(C(F)(F)F)nc4)c3)nc21
30 | 19 | 582 | 125 | – | 6 | – | CCCn1c(=O)c2[nH]c(-c3cnn(Cc4ccccc4)c3)nc2n(C)c1=O
56 | 16 | 910 | 3780 | 413 | 236 | 25 | CCCn1c(=O)c2[nH]c(-c3cnn(Cc4nc(-c5ccc(Cl)cc5)no4)c3)nc2n(CC)c1=O
57 | 11 | 631 | 1090 | 250 | 99 | 23 | CCn1c(=O)n(CC(C)C)c(=O)c2[nH]c(-c3cnn(Cc4cccc(C(F)(F)F)c4)c3)nc21
14 | 11 | 154 | 149 | 91 | 13 | 8 | Cn1c(=O)n(CC2CC2)c(=O)c2[nH]c(-c3cnn(Cc4ccccc4)c3)nc21
45 | 6 | 274 | 234 | 262 | 39 | 43 | CCn1c(=O)c2[nH]c(-c3cnn(Cc4cccc(C(F)(F)F)c4)c3)nc2n(C)c1=O
58 | 6 | 350 | 231 | 282 | 38 | 47 | CCn1c(=O)c2[nH]c(-c3cnn(Cc4cccc(F)c4)c3)nc2n(C)c1=O
130 | 2 | 260 | 73 | 92 | 36 | 46 | CCn1c(=O)c2[nH]c(-c3cnn(Cc4ccccc4)c3)nc2n(C)c1=O

Reference: ChEMBL document CHEMBL1145545, “Discovery of a novel A2B adenosine receptor antagonist as a clinical candidate for chronic inflammatory airway diseases” (J Med Chem, 2008)
